Compound activity (PubChem)
Hits are enriched below; roughly 5.1% of the tested compounds scored in any of these assays.
STAT1 activator – increases IFN-gamma driven STAT1 reporter signal; activation (% of control), % at 5.5 µM; NIH 3T3 STAT1-luciferase reporter, luminescence; 100% = IFN-gamma alone, no compound; 2.6% of 200,000 active;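 active = activation above the screen-wide mean activation plus 3 SD, cut at about 130% in these data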
STAT3 inh-1 – reduces IL-6 driven STAT3 reporter signal. U3A cells, IL-6 STAT3-luciferase reporter, luminescence; host cell line lacks STAT1. inhibition, % at 5.5 µM. 0.89% of 190,000 active. AID 862;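 active = inhibition above the mean inhibition across all screened compounds plus 3 SD, cut at about 44% in these data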
NF-kB expr up – NF-kB expression increase, human neuronal cells | NF-kB reporter expression; active compounds read high | fold change at 12.5 µM | 1.6% of 190,000 active | AID 1239; in the data active = fold change above about 3.3
APP 5'UTR act – APP 5'UTR luciferase reporter activation | SH-SY5Y APP 5'UTR luciferase reporter, luminescence; zero percent = DMSO vehicle wells | activation, % at 2 µM | 1% of 190,000 active | AID 1276;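 active = activation above a set limit, based on mean plus 3 SD of controls, cut at about 140% in these data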
STAT3 activator – STAT3 signaling activation. U3A cells, IL-6 STAT3-luciferase reporter, luminescence; 100% = signal with IL-6 EC80 alone. activation (% of control), % at 5.6 µM. 0.91% of 190,000 active;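 active = activation above the screen-wide mean of compound activation plus 3 SD, cut at about 130% in these data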
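Material: human U3A cells carrying STAT3-luciferase construct. Measured by: reporter luminescence signal. Timing: compound 1 h, then IL-6 6 h at 37 °C.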
STAT1 blocker – STAT1 signaling inhibition | inhibition, % at 5.5 µM | 0.35% of 200,000 active | NIH 3T3 STAT1-luciferase reporter, IFN-gamma, luminescence;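 active = inhibition above a set limit, the mean inhibition across all tested compounds plus 3 SD, cut at about 34% in these data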
STAT3 inh-2 – STAT3 inhibition, confirmation assay. shares compounds with STAT3 inh-1. U3A cells, IL-6 STAT3 luciferase reporter, luminescence; cell line lacks STAT1. inhibition, % at 5.7 µM. 45% of 1,200 active;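 active = inhibition above the hit cutoff computed for the primary STAT3 screen, cut at about 44% in these data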
NFkB inh 2 – NF-kappaB inhibition in STAT3 inhibitor counter-screen | shares compounds with STAT3 inh-1 | HEK293T NF-kB luciferase reporter, TNF-alpha induced | inhibition, % at 5.7 µM | 36% of 1,200 active | AID 1308;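 active = inhibition above the mean of solvent-only control wells plus 3 SD, cutoff set per campaign, cut at about 13% in these data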
STAT1 inh STAT3c – inhibits STAT1, counter-screen to STAT3 inhibitors; shares compounds with STAT3 inh-1; NIH 3T3 STAT1-luciferase reporter, IFN-gamma induced, luminescence; inhibition, % at 5.7 µM; 27% of 1,200 active; AID 1317;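 active = inhibition above the mean plus 3 SD of solvent-only control wells, limit set per screening run, cut at about 16% in these data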
Numbers stand for hits; n = inactive; x = no result shown.

SMILES | STAT1 activator | STAT3 inh-1 | NF-kB expr up | APP 5'UTR act | STAT3 activator | STAT1 blocker | STAT3 inh-2 | NFkB inh 2 | STAT1 inh STAT3c
Cc1ccc(-n2ncc3c(SCc4cccnc4)ncnc32)c(C)c1 | n | 75 | n | n | n | n | 68 | n | n
Cc1c(-n2c(SCC(=O)NC(C)C)nc3ccccc3c2=O)c(=O)n(-c2ccccc2)n1C | n | n | n | n | n | n | x | x | x
CCCN(CCC)S(=O)(=O)c1ccc(C(=O)Nc2nc(-c3ccccc3)c(C(=O)OCC)s2)cc1 | n | n | n | n | n | n | x | x | x
Cc1cc(Cl)c(S(=O)(=O)N2CCSCC2)cc1OCC(=O)NC1CCCCC1 | n | 67 | n | n | n | n | 67 | 15 | n
COC(=O)COc1ccc(C)cc1-n1nc2ccccc2n1 | n | n | n | n | n | n | x | x | x
S=C(NCCc1ccccc1)Nc1cnc2ccccc2c1 | n | n | n | n | n | n | x | x | x
Cc1cc(C)n(-c2ccc(C(=O)Nc3ccc(S(=O)(=O)NCc4ccco4)cc3)cc2)n1 | n | 75 | n | n | n | n | 56 | 17 | 19
Cc1ccc(S(=O)(=O)N2CCC(=O)N(C(COCc3cccc(C(F)(F)F)c3)Cc3ccccc3)CC2)cc1 (stereo not drawn) | n | n | n | n | n | n | x | x | x
CCC(=O)Nc1cc2nn(-c3ccc(OC)cc3)nc2cc1C | 133 | 44 | n | 162 | n | n | n | n | n
CCNCc1nc2cc(Cl)ccc2c(=O)[nH]1 | n | n | n | n | n | n | x | x | x
Cc1ccc(S(=O)(=O)NCc2ccc(C(=O)NCCCN3CCC(Cc4ccccc4)CC3)cc2)cc1 | n | n | n | n | n | n | x | x | x
COc1ccc2cc(-c3cc(C(=O)OCC(=O)Nc4c(C)n(C)n(-c5ccccc5)c4=O)c4ccccc4n3)ccc2c1 | n | 47 | 3.4 | n | n | n | 56 | n | n
O=C(Nc1cccc(Cl)c1)Nc1nc(-c2ccc(Cl)cc2)cs1 | n | n | n | n | n | n | x | x | x
CCOc1nc2ccccc2cc1C=O | n | n | n | n | n | n | x | x | x
O=C(Nc1ccc(Oc2ccccc2)cc1)C1CCN(c2c3c(nc4ncnn24)CCC3)CC1 | n | 52 | n | n | n | n | 47 | n | n
Cc1ccnc(Nc2nc3ccccc3o2)n1 | n | 43 | n | 140 | n | n | n | n | n
CC(C)OC(=O)CCCNc1ccc([N+](=O)[O-])cc1[N+](=O)[O-] | n | n | n | n | n | n | x | x | x
Cc1nnc2ccc(-c3ccc(NC(=O)c4ccco4)cc3)nn12 | n | n | n | n | n | n | x | x | x
Cc1cc(OCC(=O)Nc2ccncc2)cc(C)c1Br | n | 68 | n | n | n | n | 66 | n | n
c1c2c(cc3sc(N4CCCCC4)nc13)OCO2 | n | 62 | 3.8 | 206 | n | n | n | n | n
O=C(Nc1ccccc1)c1ccncc1 | n | n | n | n | n | n | x | x | x
CCC(C)(C)C1CCC(=NNc2nc3ccccc3[nH]2)CC1 (stereo not drawn) | n | n | n | n | n | n | x | x | x
CCCS(=O)(=O)N1CCN(C2CCC(C)CC2)CC1 (stereo not drawn) | n | n | n | n | n | n | x | x | x
NC(=O)C1CCCN(C(=S)Nc2cccc3ccccc23)C1 (stereo not drawn) | n | n | n | n | n | n | x | x | x
Cc1ccc(Cn2ncc3c(N4CCN(C)CC4)ncnc32)cc1 | n | n | n | n | n | n | x | x | x
SMILES | STAT1 activator | STAT3 inh-1 | NF-kB expr up | APP 5'UTR act | STAT3 activator | STAT1 blocker | STAT3 inh-2 | NFkB inh 2 | STAT1 inh STAT3c
COc1ccc2oc(=O)c(-c3cn4ccc(C)cc4n3)cc2c1 | n | n | n | n | n | n | x | x | x
CN(C)CCNC(=O)/C(=C/c1ccc(-c2cccc(Cl)c2)o1)NC(=O)c1ccccc1 | n | n | n | n | n | n | x | x | x
CCc1n[nH]c2c1/C(=N\O)CC(c1ccccc1)C2 (stereo not drawn) | n | 44 | n | n | n | n | n | n | n
CCOCCCNC(=O)C(NC(=O)c1ccc(NC(C)=O)cc1)c1ccc(OC)cc1 (stereo not drawn) | n | n | n | n | n | n | x | x | x
O=C(Cc1ccccc1)Nc1nc(-c2cccs2)cs1 | n | n | n | n | n | n | x | x | x
Cc1ccc(NC(=O)Cc2nn(C)c(=O)c3ccccc23)cc1F | n | 85 | n | n | n | n | 77 | 25 | 23
O=C(CCl)Nc1cn(-c2ccccc2)nc1-c1ccc(F)cc1 | n | n | n | n | n | n | x | x | x
CCOc1ccc2nc(NC(=O)c3ccoc3C)sc2c1 | n | 79 | 3.5 | 168 | n | n | 47 | 14 | n
O=C(CCCOc1ccc(Cl)cc1)N1CCCCC1 | n | n | n | n | n | n | x | x | x
CC(=O)c1ccc(N2CCN(C(=S)Nc3ccc(Oc4ccccc4)cc3)CC2)cc1 | n | 78 | n | n | n | n | 61 | 20 | n
CC(=O)Nc1cccc(-c2nnc(SCC(=O)n3c4c(c5ccccc53)CCCC4)n2C)c1 | n | n | n | n | n | n | x | x | x
Cc1ccc(C(=O)NCc2cccnc2)cc1S(=O)(=O)Nc1ccccc1 | n | n | n | n | n | n | x | x | x
CC(=O)Nc1ccc2oc(-c3ccccc3Br)nc2c1 | n | 48.4 | 7.34 | 161.6 | n | n | n | n | n
Cn1cc(C(CC(=O)O)C(=O)O)c2ccccc21 (stereo not drawn) | n | n | n | n | n | n | x | x | x
COCCn1c(C)cc(C(=O)CSc2nnc3ccccn23)c1C | n | 74 | n | x | n | n | n | n | n
Cc1c(C(=O)Nc2ccncc2)sc2nc(-c3ccccc3)cn12 | n | n | n | n | n | n | x | x | x
CCOc1ccc(-c2ccc(SCC)nn2)cc1 | n | 72 | 5 | 167 | n | n | n | n | n
OCCC1CN(Cc2cc3c(cc2Cl)OCO3)CCN1C1CCCCC1 (stereo not drawn) | n | n | n | n | n | n | x | x | x
CCOn1c(SCC)nc2ccccc2c1=O | n | n | n | n | n | n | x | x | x
COc1cc(N/N=C/c2ccc(N(C)C)cc2)ncn1 | n | 61 | 4.1 | 135 | n | n | n | n | n
COc1ccc2nc(NC(=O)c3ccoc3C)sc2c1 | n | 63.3 | 10.9 | 142.4 | n | n | n | n | n
O=C(Cc1ccc(Cl)cc1)Nc1ccncc1 | n | 52 | n | n | n | n | 55 | 17 | 21
